In ChEMBL document CHEMBL1765019, “Design, synthesis and biological activity of thiazolidine-4-carboxylic acid derivatives as novel influenza neuraminidase inhibitors” (Bioorg Med Chem, 2011):
pIC50: −log10 of the molar value.

Molecular target: Neuraminidase (Influenza A virus, UniProt B4URF0)
Assay: Inhibition of influenza A virus neuraminidase assessed as cleavage of MUNANA substrate by fluorescence assay
How it was run: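 Screening-kit NA enzyme, not from an avian H5N1 strain, incubated with buffer, substrate and inhibitor at 37 °C. Reaction stopped with stop solution. IC50 taken from percent inhibition plotted against inhibitor concentration; each point in duplicate.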

Molecule `COc1cccc(C2SC[C@@H](C(=O)O)N2C(=O)CN)c1O` (mixture of isomers) has a pIC50 of 6.85.

Work on `O=C(O)[C@@H]1CSC(c2ccccc2O)N1C(=O)CCl` (mixture of isomers) yielded a pIC50 of 5.23.

In the case of `O=C(O)[C@@H]1CSC(c2ccccc2[N+](=O)[O-])N1C(=O)Cc1ccccc1` (mixture of isomers), the pIC50 was 5.73.

Work on `O=C(O)[C@@H]1CSC(c2ccccc2[N+](=O)[O-])N1` (mixture of isomers) yielded a pIC50 of 4.65.

`O=C(O)[C@@H]1CSC(c2ccco2)N1` (mixture of isomers) gave a pIC50 of 4.37.

In the case of `COc1cccc(C2N[C@H](C(=O)O)CS2)c1O` (mixture of isomers), the pIC50 was 4.91.

Molecule `O=C(O)c1ccccc1C1SC[C@@H](C(=O)O)N1C(=O)CCl` (mixture of isomers) has a pIC50 of 4.97.

With `O=C(O)[C@@H]1CSC(c2ccco2)N1C(=O)CCl` (mixture of isomers) the pIC50 was 4.89.

In the case of `N#Cc1ccc(C2SC[C@@H](C(=O)O)N2C(=O)CN)cc1` (mixture of isomers), the pIC50 was 6.09.

`N#Cc1ccc(C2SC[C@@H](C(=O)O)N2C(=O)CCl)cc1` (mixture of isomers) was tested, and the pIC50 was 5.06.

In the case of `NCC(=O)N1C(c2ccccc2C(=O)O)SC[C@H]1C(=O)O` (mixture of isomers), the pIC50 was 6.55.

Molecule `O=C(O)c1ccccc1C1N[C@H](C(=O)O)CS1` (mixture of isomers) has a pIC50 of 4.74.

`O=C(O)c1ccccc1C1SC[C@@H](C(=O)O)N1C(=O)Cc1ccccc1` (mixture of isomers) was tested, and the pIC50 was 5.72.

`O=C(O)[C@@H]1CSC(c2ccccc2)N1C(=O)Cc1ccccc1` (mixture of isomers) gave a pIC50 of 5.92.

`COc1cccc(C2SC[C@@H](C(=O)O)N2C(=O)Cc2ccccc2)c1O` (mixture of isomers) was tested, and the pIC50 was 5.79.

Molecule `NCC(=O)N1C(c2ccccc2[N+](=O)[O-])SC[C@H]1C(=O)O` (mixture of isomers) has a pIC50 of 5.99.

For `O=C(O)[C@@H]1CSC(c2ccccc2O)N1` (mixture of isomers), the pIC50 was 4.69.

`O=C(O)[C@@H]1CSC(c2ccccc2[N+](=O)[O-])N1C(=O)CCl` (mixture of isomers) showed a pIC50 of 5.12.

Work on `NCC(=O)N1C(c2ccccc2)SC[C@H]1C(=O)O` (mixture of isomers) yielded a pIC50 of 6.28.

Work on `COc1cccc(C2SC[C@@H](C(=O)O)N2C(=O)CCl)c1O` (mixture of isomers) yielded a pIC50 of 5.10.

For `O=C(O)[C@@H]1CSC(c2ccco2)N1C(=O)Cc1ccccc1` (mixture of isomers), the pIC50 was 5.54.

`NCC(=O)N1C(c2ccccc2O)SC[C@H]1C(=O)O` (mixture of isomers) was tested, and the pIC50 was 6.68.

Molecule `N#Cc1ccc(C2N[C@H](C(=O)O)CS2)cc1` (mixture of isomers) has a pIC50 of 4.63.

With `O=C(O)[C@@H]1CSC(c2ccccc2)N1C(=O)CCl` (mixture of isomers) the pIC50 was 5.12.

`NCC(=O)N1C(c2ccco2)SC[C@H]1C(=O)O` (mixture of isomers) showed a pIC50 of 6.01.

Molecule `N#Cc1ccc(C2SC[C@@H](C(=O)O)N2C(=O)Cc2ccccc2)cc1` (mixture of isomers) has a pIC50 of 5.61.

With `O=C(O)[C@@H]1CSC(c2ccccc2)N1` (mixture of isomers) the pIC50 was 4.67.

In the case of `O=C(O)[C@@H]1CSC(c2ccccc2O)N1C(=O)Cc1ccccc1` (mixture of isomers), the pIC50 was 6.19.
